From ChEMBL document CHEMBL3271958, “Azaparacyclophanes. A novel class of conformationally rigid analogs of phenylethylamine and phenylpropylamine” (J Med Chem, 1976)
Active and inactive are the calls of the source. No cut-off for these calls is given here.

How the values were obtained:
Mus musculus [1] = experiment: Toxicity in mouse at 100 mg/kg, ip; format: organism-based; design: dose 100 mg/kg, route intraperitoneal; settings: in vivo
Rattus norvegicus = experiment: Central dopaminergic activity in rat assessed as dopaminergic stimulant activity at 30 mg/kg, ip; format: ADME, organism-based; design: dose 30 mg/kg, route intraperitoneal; settings: in vivo
In short: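 Rats carrying 6-hydroxydopamine lesions of the nigrostriatal pathway (Ungerstedt), dosed 30 mg/kg ip. Rotation was scored: ipsilateral turning indicates release of endogenous dopamine, contralateral turning indicates direct dopamine-receptor stimulation.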

Mus musculus [2] = experiment: Induction of mydriasis in mouse assessed as […] at 100 mg/kg, ip by binocular microscopic analysis; format: functional, organism-based; design: dose 100 mg/kg
In short: (§1)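 Mouse pupil diameter was read through a binocular microscope fitted with an ocular micrometer (Pulewka method), after dosing within the mouse behaviour screen.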

Felis catus [3] = experiment: Sympathomimetic activity in iv dosed cat assessed as increase of heart rate and blood pressure; format: ADME, organism-based; settings: in vivo
In short: (§2)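 Pentobarbital-anaesthetised cat monitored for blood pressure and heart rate. Hydrochloride salt given as cumulative iv doses of 1, 3 and 10 mg/kg, each tested against a standard acetylcholine challenge of 1 μg/kg, noting any change in the normal heart-rate and pressure responses.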

Mus musculus [4] = experiment: Sympathomimetic activity in mouse assessed as signs of exophthalmia and piloerection at 10 to 300 mg/kg, ip; format: ADME, organism-based; design: dose 10-300 mg/kg, route intraperitoneal; settings: in vivo
Felis catus [5] = experiment: Anticholinergic activity in cat assessed as effect on acetylcholine-induced normal heart rate and blood pressure changes at 1 to 10 mg/kg, iv; format: ADME, organism-based; design: dose 1-10 mg/kg, route intravenous; settings: in vivo; in short: as §2
Mus musculus [6] = experiment: Induction of mydriasis in mouse assessed as papillary diameter at 25 mg/kg, sc by binocular microscopic analysis; format: functional, organism-based; design: dose 25 mg/kg; in short: as §1
Mus musculus [7] = experiment: Induction of mydriasis in mouse assessed as papillary diameter at 30 mg/kg, ip by binocular microscopic analysis; format: functional, organism-based; design: dose 30 mg/kg; in short: as §1
Mus musculus [8] = experiment: Toxicity in mouse at 30 mg/kg, ip; format: organism-based; design: dose 30 mg/kg, route intraperitoneal; settings: in vivo
Mus musculus [9] = experiment: Sympathomimetic activity in mouse assessed as signs of exophthalmia at 100 mg/kg, ip; format: ADME, organism-based; design: dose 100 mg/kg, route intraperitoneal; settings: in vivo
In short: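 Irwin-type mouse behavioural screen with intraperitoneal doses of 10, 30, 100 and 300 mg/kg, compound given as the hydrochloride salt. Animals were scored by observation for overt signs, including exophthalmia as an indicator of sympathomimetic activity and mydriasis. Pupil diameter was measured under a binocular microscope with an ocular micrometer.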

SMILES | Activity (Mus musculus [1]) | Activity (Rattus norvegicus) | Activity (Mus musculus [2]) | Activity (Felis catus [3]) | Activity (Mus musculus [4]) | Activity (Felis catus [5]) | Activity (Mus musculus [6]) | Activity (Mus musculus [7]) | Activity (Mus musculus [8]) | Activity (Mus musculus [9])
CCCCCc1ccc(CCNC)cc1.O=C(O)/C=C\C(=O)O | Toxic | Non-toxic | inactive |  |  |  |  |  |  | 
Cl.c1cc2ccc1CCCCCNCCC2 |  | Non-toxic |  | Non-toxic | Non-toxic | Non-toxic | Active | Active |  | 
O=C(O)/C=C\C(=O)O.c1cc2ccc1CCCCCCNCC2 |  | Non-toxic |  |  |  |  |  | inactive | Toxic | 
CCCCc1ccc(CCCNC)cc1.Cl |  | Non-toxic | Active |  |  |  |  |  |  | Toxic
